Tests used:
[1] = melting temperature; fluorescence melt of hairpins on a sequencing array, two-state fit, raised by 9.35 °C to match UV melts; conditions: sodium 0.088 M
In short: (§1)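 Two-state fits, bootstrapped, provided melting temperature and folding enthalpy from Cy3 fluorescence normalised to pre-quench Cy3 and to control constructs. Library hairpins with annealed Cy3 and quencher oligos were imaged on a sequenced MiSeq flow cell in 50 mM Na-HEPES pH 8.0, 25 mM NaCl, at 2.5 °C intervals up to 60 °C. Four replicates were combined with inverse-variance weighting. A 9.35 °C upward shift was applied to fitted temperatures to match UV melts.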

[2] = folding enthalpy; higher = less favourable; fluorescence melt of hairpins on a sequencing array, two-state fit; conditions: sodium 0.088 M
In short: as §1

GATCCTGCGGAGGATC ((((((....))))))
Tm [1]: 50.3 °C
folding enthalpy [2]: -37.1 kcal/mol

GATCCTGGAAAGGATC ((((((....))))))
Tm [1]: 59.5 °C
folding enthalpy [2]: -35.6 kcal/mol

GATCCTGGACAGGATC ((((((....))))))
Tm [1]: 57.5 °C
folding enthalpy [2]: -36.4 kcal/mol

GATCCTGTAAGGATC ((((((...))))))
Tm [1]: 62 °C
folding enthalpy [2]: -37 kcal/mol

GATCCTGTATAGGATC ((((((....))))))
Tm [1]: 59 °C
folding enthalpy [2]: -41.6 kcal/mol

GATCCTGTCGAGGATC ((((((....))))))
Tm [1]: 57.2 °C
folding enthalpy [2]: -36.3 kcal/mol

GATCCTGTGTAGGATC ((((((....))))))
Tm [1]: 52.3 °C
folding enthalpy [2]: -31.5 kcal/mol

GATCCTGTTGAGGATC ((((((....))))))
Tm [1]: 53.2 °C
folding enthalpy [2]: -33.9 kcal/mol

GATCCTTAGAGGATC ((((((...))))))
Tm [1]: 50 °C
folding enthalpy [2]: -28.3 kcal/mol

GATCCTTATAAGGATC ((((((....))))))
Tm [1]: 53.9 °C
folding enthalpy [2]: -36 kcal/mol

GATCCTTATAGGATC ((((((...))))))
Tm [1]: 57.4 °C
folding enthalpy [2]: -32.5 kcal/mol

GATCCTTCAAAGGATC ((((((....))))))
Tm [1]: 52.9 °C
folding enthalpy [2]: -33.5 kcal/mol

GATCCTTCACAGGATC ((((((....))))))
Tm [1]: 51.7 °C
folding enthalpy [2]: -34.7 kcal/mol

GATCCTTCCAGGATC ((((((...))))))
Tm [1]: 57.2 °C
folding enthalpy [2]: -35.2 kcal/mol

GATCCTTCCTAGGATC ((((((....))))))
Tm [1]: 52.1 °C
folding enthalpy [2]: -44.7 kcal/mol

GATCCTTCGCAGGATC ((((((....))))))
Tm [1]: 51.2 °C
folding enthalpy [2]: -37.3 kcal/mol

GATCCTTCGTAGGATC ((((((....))))))
Tm [1]: 53 °C
folding enthalpy [2]: -33.7 kcal/mol

GATCCTTCTCAGGATC ((((((....))))))
Tm [1]: 50.9 °C
folding enthalpy [2]: -45 kcal/mol

GATCCTTGATAGGATC ((((((....))))))
Tm [1]: 50.5 °C
folding enthalpy [2]: -35.4 kcal/mol

GATCCTTGCAGGATC ((((((...))))))
Tm [1]: 57.9 °C
folding enthalpy [2]: -33.7 kcal/mol

GATCCTTGCCAGGATC ((((((....))))))
Tm [1]: 51.5 °C
folding enthalpy [2]: -31 kcal/mol

GATCCTTGCGAGGATC ((((((....))))))
Tm [1]: 54.8 °C
folding enthalpy [2]: -49.1 kcal/mol

GATCCTTTAAGGATC ((((((...))))))
Tm [1]: 55.6 °C
folding enthalpy [2]: -33.1 kcal/mol

GATCCTTTCAAGGATC ((((((....))))))
Tm [1]: 57.7 °C
folding enthalpy [2]: -33.3 kcal/mol

GATCCTTTCAGGATC ((((((...))))))
Tm [1]: 57.4 °C
folding enthalpy [2]: -41.3 kcal/mol

GATCCTTTTAAGGATC ((((((....))))))
Tm [1]: 57.9 °C
folding enthalpy [2]: -36.6 kcal/mol

GATCGAAAAACGATC ((...........))
Tm [1]: 39.2 °C
folding enthalpy [2]: -20.3 kcal/mol

GATCGAAAAGTCGATC ((((((....))))))
Tm [1]: 45.9 °C
folding enthalpy [2]: -28.5 kcal/mol

GATCGAACAATCGATC ((((((....))))))
Tm [1]: 47.4 °C
folding enthalpy [2]: -31.3 kcal/mol

GATCGAACGTTCGATC ((((((....))))))
Tm [1]: 56.7 °C
folding enthalpy [2]: -49.3 kcal/mol

GATCGAAGCTCGATC ((((((...))))))
Tm [1]: 49.9 °C
folding enthalpy [2]: -36 kcal/mol

GATCGAAGCTTCGATC ((((((....))))))
Tm [1]: 56.5 °C
folding enthalpy [2]: -49.6 kcal/mol

GATCGAAGGATCGATC ((((((....))))))
Tm [1]: 51.4 °C
folding enthalpy [2]: -22.9 kcal/mol

GATCGAAGGCTCGATC ((((((....))))))
Tm [1]: 50.1 °C
folding enthalpy [2]: -31 kcal/mol

GATCGAAGTATCGATC ((((((....))))))
Tm [1]: 50.9 °C
folding enthalpy [2]: -31.7 kcal/mol

GATCGAATATTCGATC ((((((....))))))
Tm [1]: 53.3 °C
folding enthalpy [2]: -44.5 kcal/mol

GATCGAATTATCGATC ((((((....))))))
Tm [1]: 50.7 °C
folding enthalpy [2]: -38.2 kcal/mol

GATCGAATTCTCGATC ((((((....))))))
Tm [1]: 51.4 °C
folding enthalpy [2]: -43.3 kcal/mol

GATCGACAAGTCGATC ((((((....))))))
Tm [1]: 58.9 °C
folding enthalpy [2]: -44.7 kcal/mol

GATCGACAATCGATC ((((((...))))))
Tm [1]: 46.6 °C
folding enthalpy [2]: -29.4 kcal/mol

GATCGACACTCGATC ((((((...))))))
Tm [1]: 49.9 °C
folding enthalpy [2]: -30.9 kcal/mol

GATCGACAGCTCGATC ((((((....))))))
Tm [1]: 49.4 °C
folding enthalpy [2]: -41.2 kcal/mol

GATCGACCCCTCGATC ((((((....))))))
Tm [1]: 51.7 °C
folding enthalpy [2]: -47.5 kcal/mol

GATCGACGGTTCGATC ((((((....))))))
Tm [1]: 50.7 °C
folding enthalpy [2]: -39.6 kcal/mol

GATCGACTAATCGATC ((((((....))))))
Tm [1]: 49.9 °C
folding enthalpy [2]: -30.3 kcal/mol

GATCGACTATCGATC ((((((...))))))
Tm [1]: 49.3 °C
folding enthalpy [2]: -35.2 kcal/mol

GATCGACTGGTCGATC ((((((....))))))
Tm [1]: 62.7 °C
folding enthalpy [2]: -37.5 kcal/mol

GATCGAGAAGTCGATC ((((((....))))))
Tm [1]: 55.4 °C
folding enthalpy [2]: -31.1 kcal/mol

GATCGAGATATCGATC ((((((....))))))
Tm [1]: 58.7 °C
folding enthalpy [2]: -38.2 kcal/mol

GATCGAGCAGTCGATC ((((((....))))))
Tm [1]: 54.3 °C
folding enthalpy [2]: -39.7 kcal/mol

GATCGAGCGGTCGATC ((((((....))))))
Tm [1]: 53 °C
folding enthalpy [2]: -45.7 kcal/mol

GATCGAGCTTCGATC ((((((...))))))
Tm [1]: 51.3 °C
folding enthalpy [2]: -33.8 kcal/mol

GATCGAGGAGTCGATC ((((((....))))))
Tm [1]: 53.7 °C
folding enthalpy [2]: -40.2 kcal/mol

GATCGAGGCATCGATC ((((((....))))))
Tm [1]: 58.5 °C
folding enthalpy [2]: -41.8 kcal/mol

GATCGAGTAGTCGATC ((((((....))))))
Tm [1]: 55.9 °C
folding enthalpy [2]: -34.3 kcal/mol

GATCGAGTCCTCGATC ((((((....))))))
Tm [1]: 56.2 °C
folding enthalpy [2]: -45.8 kcal/mol

GATCGAGTGTCGATC ((((((...))))))
Tm [1]: 49.8 °C
folding enthalpy [2]: -37.6 kcal/mol

GATCGAGTGTTCGATC ((((((....))))))
Tm [1]: 51.9 °C
folding enthalpy [2]: -34.8 kcal/mol

GATCGATAACTCGATC ((((((....))))))
Tm [1]: 49.3 °C
folding enthalpy [2]: -36.3 kcal/mol

GATCGATATTCGATC ((((((...))))))
Tm [1]: 52.6 °C
folding enthalpy [2]: -30.3 kcal/mol

GATCGATCCGTCGATC ((((((....))))))
Tm [1]: 53.6 °C
folding enthalpy [2]: -44.8 kcal/mol

GATCGATCGGTCGATC ((((((....))))))
Tm [1]: 52 °C
folding enthalpy [2]: -41.6 kcal/mol

GATCGATCTGTCGATC ((((((....))))))
Tm [1]: 53.1 °C
folding enthalpy [2]: -45.2 kcal/mol

GATCGATCTTTCGATC ((((((....))))))
Tm [1]: 53.1 °C
folding enthalpy [2]: -48.8 kcal/mol

GATCGATGACTCGATC ((((((....))))))
Tm [1]: 49.5 °C
folding enthalpy [2]: -30.5 kcal/mol

GATCGATGATCGATC ((((((...))))))
Tm [1]: 50.7 °C
folding enthalpy [2]: -22.2 kcal/mol

GATCGATGTGTCGATC ((((((....))))))
Tm [1]: 57.9 °C
folding enthalpy [2]: -40.2 kcal/mol

GATCGCAATAGCGATC ((((((....))))))
Tm [1]: 68.4 °C
folding enthalpy [2]: -26 kcal/mol

GATCGCAATGCGATC ((((((...))))))
Tm [1]: 68.5 °C
folding enthalpy [2]: -33 kcal/mol

GATCGCAATTGCGATC ((((((....))))))
Tm [1]: 67.8 °C
folding enthalpy [2]: -31.1 kcal/mol

GATCGCACCCGCGATC ((((((....))))))
Tm [1]: 67.6 °C
folding enthalpy [2]: -38.9 kcal/mol

GATCGCACGAGCGATC ((((((....))))))
Tm [1]: 68.4 °C
folding enthalpy [2]: -31.7 kcal/mol

GATCGCACGTGCGATC ((((((....))))))
Tm [1]: 68.8 °C
folding enthalpy [2]: -40.4 kcal/mol

GATCGCAGCGGCGATC ((((((....))))))
Tm [1]: 68.4 °C
folding enthalpy [2]: -28.8 kcal/mol

GATCGCAGCTGCGATC ((((((....))))))
Tm [1]: 69.3 °C
folding enthalpy [2]: -41 kcal/mol

GATCGCCAAGCGATC ((((((...))))))
Tm [1]: 67.5 °C
folding enthalpy [2]: -29.8 kcal/mol

GATCGCCAATGCGATC ((((((....))))))
Tm [1]: 65.3 °C
folding enthalpy [2]: -38.1 kcal/mol

GATCGCCCAAGCGATC ((((((....))))))
Tm [1]: 66.7 °C
folding enthalpy [2]: -23 kcal/mol

GATCGCCCGAAAGGGATC (((..(((....))))))
Tm [1]: 34.5 °C
folding enthalpy [2]: -14.6 kcal/mol

GATCGCCCTAGCGATC ((((((....))))))
Tm [1]: 69.1 °C
folding enthalpy [2]: -34.4 kcal/mol

GATCGCCGCTGCGATC ((((((....))))))
Tm [1]: 66.9 °C
folding enthalpy [2]: -38.5 kcal/mol

GATCGCGAAAGCGACATC ((((((....)))..)))
Tm [1]: 32.1 °C
folding enthalpy [2]: -8.3 kcal/mol

GATCGCGAAAGCGGGATC ((((((....)))..)))
Tm [1]: 45.5 °C
folding enthalpy [2]: -14.1 kcal/mol

GATCGCGAAAGCGGTATC ((((((....)))..)))
Tm [1]: 39 °C
folding enthalpy [2]: -10.9 kcal/mol

GATCGCGAAAGCGTATC ((((((....))).)))
Tm [1]: 51.8 °C
folding enthalpy [2]: -15.5 kcal/mol

GATCGCGAAAGCGTTATC ((((((....)))..)))
Tm [1]: 28.1 °C
folding enthalpy [2]: -15 kcal/mol

GATCGCGCCTGCGATC ((((((....))))))
Tm [1]: 69.3 °C
folding enthalpy [2]: -26.7 kcal/mol

GATCGCGCGGCGATC ((((((...))))))
Tm [1]: 68.5 °C
folding enthalpy [2]: -34.6 kcal/mol

GATCGCGCGGGCGATC ((((((....))))))
Tm [1]: 67.2 °C
folding enthalpy [2]: -32.9 kcal/mol

GATCGCGCGTGCGATC ((((((....))))))
Tm [1]: 67.9 °C
folding enthalpy [2]: -26.4 kcal/mol

GATCGCGGAAACACGATC (((((.(....).)))))
Tm [1]: 48.6 °C
folding enthalpy [2]: -30.7 kcal/mol

GATCGCGGAAACGTGGTC ((.(.((....)).).))
Tm [1]: 43.6 °C
folding enthalpy [2]: -26.7 kcal/mol

GATCGCGGGGGCGATC ((((((....))))))
Tm [1]: 69.3 °C
folding enthalpy [2]: -27.7 kcal/mol

GATCGCTAATGCGATC ((((((....))))))
Tm [1]: 67.1 °C
folding enthalpy [2]: -31.4 kcal/mol

GATCGCTCGAGCGATC ((((((....))))))
Tm [1]: 67.6 °C
folding enthalpy [2]: -42.1 kcal/mol

GATCGCTGCCGCGATC ((((((....))))))
Tm [1]: 67.3 °C
folding enthalpy [2]: -32.8 kcal/mol

Reference: the array DNA melting data of Ke et al. (doi:10.1101/2024.01.08.574731)
